# Assay results reported in ChEMBL document CHEMBL3244395, “Antimycotic imidazoles. 2. Synthesis and antifungal properties of esters of 1-[2-hydroxy(mercapto)-2-phenylethyl]-1H-imidazoles” (J Med Chem, 1978).
# Calls of active or inactive are those of the source. No cut-off for these calls is given here.
# Experiments:
# Nannizzia gypsea = assay: Antifungal activity against Microsporum gypseum assessed as lowest concentration required for total inhibition broth dilution assay; format: functional; settings: read-out: MIC100
# In short: (§1)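 Broth dilution against dermatophytes, C. albicans ATCC 10231 and 14053, and C. neoformans. The end point is the lowest concentration with total inhibition. "<" marks the lowest level tested, and ">" marks partial growth at that dilution.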
# Epidermophyton floccosum = assay: Antifungal activity against Epidermophyton floccosum assessed as lowest concentration required for total inhibition broth dilution assay; format: functional; settings: read-out: MIC100; in short: as §1
# [1] = system: Trichophyton mentagrophytes; assay: Antifungal activity against Trichophyton mentagrophytes assessed as lowest concentration required for total inhibition broth dilution assay; format: functional; settings: read-out: MIC100; in short: as §1
# Candida albicans [2] = assay: Antifungal activity against Candida albicans ATCC 10231 assessed as lowest concentration required for total inhibition by broth dilution assay; format: functional; settings: read-out: MIC100; in short: as §1
# Candida albicans [3] = assay: Antifungal activity against Candida albicans ATCC 14053 assessed as lowest concentration required for total inhibition by broth dilution assay; format: functional; settings: read-out: MIC100; in short: as §1
# Cryptococcus neoformans = assay: Antifungal activity against Cryptococcus neoformans assessed as lowest concentration required for total inhibition by broth dilution assay; format: functional; settings: read-out: MIC100; in short: as §1
# [4] = Lipophilic-hydrophilic balance, Rm of the compound assessed as change in compound Rm to miconazole Rm by reverse-phase TLC method; format: physicochemical; settings: silicone oil-impregnated silica gel, MeCN-H2O-AcOH
# Staphylococcus aureus = assay: Antibacterial activity against Staphylococcus aureus ATCC 12600 assessed as lowest concentration required for total inhibition by broth microdilution assay; format: functional; settings: for MIC: read-out: MIC100
# In short: (§2)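 Broth microdilution against the listed ATCC […] strains. The value is the lowest concentration giving total inhibition. "<" marks the lowest level tested, and ">" marks partial growth at that dilution.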
# Enterococcus faecalis = assay: Antibacterial activity against Streptococcus faecalis ATCC 14506 assessed as lowest concentration required for total inhibition by broth microdilution assay; format: functional; settings: for MIC: read-out: MIC100; in short: as §2
# Cutibacterium acnes = assay: Antibacterial activity against Corynebacterium acnes ATCC 11828 assessed as lowest concentration required for total inhibition by broth microdilution assay; format: functional; settings: for MIC: read-out: MIC100; in short: as §2
# [5] = system: Erysipelothrix rhusiopathiae; assay: Antibacterial activity against Erysipelothrix insidiosa ATCC 19414 assessed as lowest concentration required for total inhibition by broth microdilution assay; format: functional; settings: for MIC: read-out: MIC100; in short: as §2
# Pasteurella multocida = assay: Antibacterial activity against Pasteurella multocida ATCC 19427 assessed as lowest concentration required for total inhibition by broth microdilution assay; format: functional; settings: for MIC: read-out: MIC100; in short: as §2
# Candida albicans [6] = assay: Antifungal activity against Candida albicans in mouse vaginal infection model compound applied intravaginally as 2% formulation in an aqueous propylene glycol cream for 4 days bid; format: functional, organism-based; settings: Vagina
# In short: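 Mice with vaginal C. albicans infection, following Wildfeuer's method. The compound was applied intravaginally as a 2% formulation in an aqueous propylene glycol cream, twice daily for 4 days. Read-out was animals cured over total number infected.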
Compound,MIC (Nannizzia gypsea),MIC (Epidermophyton floccosum),MIC [1],MIC (Candida albicans [2]),MIC (Candida albicans [3]),MIC (Cryptococcus neoformans),deltaRm [4],MIC (Staphylococcus aureus),MIC (Enterococcus faecalis),MIC (Cutibacterium acnes),MIC [5],MIC (Pasteurella multocida),Activity (Candida albicans [6]),MIC100 (Staphylococcus aureus),MIC100 (Enterococcus faecalis),MIC100 (Cutibacterium acnes),MIC100 [5],MIC100 (Pasteurella multocida)
CCCSC(=O)OC(Cn1ccnc1)c1ccc(Cl)cc1Cl.O=C(O)C(=O)O (stereo unspecified),30 µg/mL,< 0.1 µg/mL,30 µg/mL,300 µg/mL,300 µg/mL,3 µg/mL,,,,,,,,,,,,
CCCCCCOC(=O)OC(Cn1ccnc1)c1ccc(Cl)cc1Cl.O=[N+]([O-])O (stereo unspecified),30 µg/mL,< 0.3 µg/mL,30 µg/mL,100 µg/mL,100 µg/mL,30 µg/mL,-0.17,,,,,,,,,,,
CCCCCCCCOC(=S)SC(Cn1ccnc1)c1ccc(Cl)cc1Cl.O=[N+]([O-])O (stereo unspecified),30 µg/mL,1 µg/mL,30 µg/mL,100 µg/mL,100 µg/mL,< 1 µg/mL,1.23,> 100 µg/mL,1 µg/mL,100 µg/mL,30 µg/mL,1 µg/mL,,,,,,
CCCCCOC(=S)SC(Cn1ccnc1)c1ccc(Cl)cc1.O=C(O)C(=O)O (stereo unspecified),3 µg/mL,0.3 µg/mL,10 µg/mL,30 µg/mL,30 µg/mL,3 µg/mL,0.22,,,,,,,,,,,
O=C(/C=C/c1ccccc1)SC(Cn1ccnc1)c1ccc(Cl)cc1Cl.O=[N+]([O-])O (stereo unspecified),30 µg/mL,< 0.1 µg/mL,10 µg/mL,10 µg/mL,10 µg/mL,< 1 µg/mL,-0.08,,,,,,,,,,,
CC(C)OC(=S)SC(Cn1ccnc1)c1ccc(Cl)cc1Cl.O=[N+]([O-])O (stereo unspecified),10 µg/mL,< 0.1 µg/mL,10 µg/mL,100 µg/mL,30 µg/mL,< 0.3 µg/mL,-0.14,,,,,,,,,,,
CCCCCCCC(=O)OC(Cn1ccnc1)c1ccc(Cl)cc1Cl.O=[N+]([O-])O (stereo unspecified),10 µg/mL,< 0.1 µg/mL,10 µg/mL,30 µg/mL,30 µg/mL,< 1 µg/mL,0.1,,,,,,inactive,,,,,
O=C(OC(Cn1ccnc1)c1ccc(Cl)cc1Cl)c1ccc(Cl)cc1Cl.O=[N+]([O-])O (stereo unspecified),30 µg/mL,< 0.1 µg/mL,30 µg/mL,300 µg/mL,300 µg/mL,3 µg/mL,-0.24,,,,,,,,,,,
CCCCCOC(=S)SC(Cn1ccnc1)c1ccc(Cl)cc1Cl.O=[N+]([O-])O (stereo unspecified),3 µg/mL,< 0.1 µg/mL,3 µg/mL,3 µg/mL,3 µg/mL,< 1 µg/mL,0.37,3 µg/mL,10 µg/mL,> 100 µg/mL,100 µg/mL,1 µg/mL,,,,,,
O=C(OC(Cn1ccnc1)c1ccc(Cl)cc1Cl)c1ccc(Cl)cc1.O=[N+]([O-])O (stereo unspecified),100 µg/mL,< 0.1 µg/mL,30 µg/mL,300 µg/mL,300 µg/mL,3 µg/mL,-0.39,,,,,,inactive,,,,,
O=C(Cc1ccccc1)SC(Cn1ccnc1)c1ccc(Cl)cc1Cl.O=[N+]([O-])O (stereo unspecified),30 µg/mL,< 0.1 µg/mL,30 µg/mL,100 µg/mL,100 µg/mL,< 1 µg/mL,-0.43,,,,,,,,,,,
O=C(/C=C/c1ccc(Cl)cc1)OC(Cn1ccnc1)c1ccc(Cl)cc1Cl.O=[N+]([O-])O (stereo unspecified),10 µg/mL,< 0.1 µg/mL,10 µg/mL,> 300 µg/mL,> 300 µg/mL,< 1 µg/mL,,,,,,,,,,,,
O=C(SC(Cn1ccnc1)c1ccc(Cl)cc1Cl)c1ccccc1Cl.O=[N+]([O-])O (stereo unspecified),10 µg/mL,< 0.1 µg/mL,10 µg/mL,30 µg/mL,30 µg/mL,< 1 µg/mL,-0.35,10 µg/mL,30 µg/mL,> 100 µg/mL,100 µg/mL,1 µg/mL,,,,,,
CCCCCCCCCCCC(=O)OC(Cn1ccnc1)c1ccc(Cl)cc1Cl.O=[N+]([O-])O (stereo unspecified),> 100 µg/mL,1 µg/mL,> 100 µg/mL,> 300 µg/mL,> 300 µg/mL,< 1 µg/mL,1.1,10 µg/mL,100 µg/mL,> 100 µg/mL,10 µg/mL,1 µg/mL,,,,,,
CC(C)(C)SC(=O)SC(Cn1ccnc1)c1ccc(Cl)cc1Cl.O=[N+]([O-])O (stereo unspecified),10 µg/mL,< 0.1 µg/mL,3 µg/mL,30 µg/mL,30 µg/mL,3 µg/mL,0.05,3 µg/mL,10 µg/mL,100 µg/mL,100 µg/mL,1 µg/mL,,,,,,
O=[N+]([O-])O.S=C(OC1CCCCC1)SC(Cn1ccnc1)c1ccc(Cl)cc1Cl (stereo unspecified),3 µg/mL,< 0.1 µg/mL,3 µg/mL,3 µg/mL,3 µg/mL,< 1 µg/mL,0.43,,,,,,,,,,,

Compound,MIC (Nannizzia gypsea),MIC (Epidermophyton floccosum),MIC [1],MIC (Candida albicans [2]),MIC (Candida albicans [3]),MIC (Cryptococcus neoformans),deltaRm [4],MIC (Staphylococcus aureus),MIC (Enterococcus faecalis),MIC (Cutibacterium acnes),MIC [5],MIC (Pasteurella multocida),Activity (Candida albicans [6]),MIC100 (Staphylococcus aureus),MIC100 (Enterococcus faecalis),MIC100 (Cutibacterium acnes),MIC100 [5],MIC100 (Pasteurella multocida)
O=C(Sc1ccccc1)SC(Cn1ccnc1)c1ccc(Cl)cc1Cl.O=[N+]([O-])O (stereo unspecified),3 µg/mL,< 0.1 µg/mL,10 µg/mL,100 µg/mL,100 µg/mL,< 1 µg/mL,-0.02,10 µg/mL,30 µg/mL,> 100 µg/mL,100 µg/mL,3 µg/mL,,,,,,
CCCOC(=S)SC(Cn1ccnc1)c1ccc(Cl)cc1Cl.O=[N+]([O-])O (stereo unspecified),10 µg/mL,< 0.1 µg/mL,10 µg/mL,100 µg/mL,30 µg/mL,< 0.3 µg/mL,-0.03,,,,,,Active,,,,,
O=C(O)C(=O)O.S=C(OCc1ccccc1)SC(Cn1ccnc1)c1ccc(Cl)cc1Cl (stereo unspecified),10 µg/mL,< 0.1 µg/mL,1 µg/mL,30 µg/mL,10 µg/mL,< 0.3 µg/mL,-0.21,,,,,,,,,,,
O=C(Cc1ccc(Cl)cc1)SC(Cn1ccnc1)c1ccc(Cl)cc1Cl.O=[N+]([O-])O (stereo unspecified),> 30 µg/mL,< 0.1 µg/mL,30 µg/mL,100 µg/mL,100 µg/mL,< 1 µg/mL,,,,,,,,,,,,
O=C(Cc1ccc(Cl)cc1)OC(Cn1ccnc1)c1ccc(Cl)cc1Cl.O=[N+]([O-])O (stereo unspecified),100 µg/mL,< 0.1 µg/mL,30 µg/mL,100 µg/mL,100 µg/mL,3 µg/mL,-0.41,,,,,,,,,,,
GENTAMICIN,,,,,,,,,,,,,,1 µg/mL,30 µg/mL,1 µg/mL,30 µg/mL,< 0.1 µg/mL
CC(=O)SC(Cn1ccnc1)c1ccc(Cl)cc1Cl.O=[N+]([O-])O (stereo unspecified),100 µg/mL,1 µg/mL,100 µg/mL,300 µg/mL,300 µg/mL,10 µg/mL,,,,,,,,,,,,
CCCCOC(=S)SC(Cn1ccnc1)c1ccc(Cl)cc1Cl.O=[N+]([O-])O (stereo unspecified),3 µg/mL,< 0.1 µg/mL,3 µg/mL,30 µg/mL,10 µg/mL,1 µg/mL,0.19,,,,,,Active,,,,,
CCCCOC(=O)SC(Cn1ccnc1)c1ccc(Cl)cc1Cl.O=[N+]([O-])O (stereo unspecified),30 µg/mL,< 0.1 µg/mL,10 µg/mL,30 µg/mL,30 µg/mL,< 0.3 µg/mL,-0.14,,,,,,,,,,,
Cc1ccc(C(=O)SC(Cn2ccnc2)c2ccc(Cl)cc2Cl)cc1.O=[N+]([O-])O (stereo unspecified),30 µg/mL,< 0.1 µg/mL,10 µg/mL,10 µg/mL,10 µg/mL,< 1 µg/mL,-0.09,,,,,,,,,,,
CCCCCCCCOC(=O)OC(Cn1ccnc1)c1ccc(Cl)cc1Cl.O=[N+]([O-])O (stereo unspecified),10 µg/mL,< 0.1 µg/mL,10 µg/mL,300 µg/mL,30 µg/mL,3 µg/mL,0.4,,,,,,,,,,,
CCCCCCCCOC(=O)SC(Cn1ccnc1)c1ccc(Cl)cc1Cl.O=[N+]([O-])O (stereo unspecified),30 µg/mL,< 0.1 µg/mL,10 µg/mL,> 300 µg/mL,> 300 µg/mL,< 1 µg/mL,0.82,1 µg/mL,30 µg/mL,100 µg/mL,10 µg/mL,1 µg/mL,,,,,,
O=C(Cc1ccc(F)cc1)SC(Cn1ccnc1)c1ccc(Cl)cc1Cl.O=[N+]([O-])O (stereo unspecified),30 µg/mL,< 0.1 µg/mL,30 µg/mL,100 µg/mL,100 µg/mL,< 1 µg/mL,,,,,,,,,,,,
CC(C)COC(=S)SC(Cn1ccnc1)c1ccc(Cl)cc1Cl.O=[N+]([O-])O (stereo unspecified),3 µg/mL,< 0.1 µg/mL,3 µg/mL,30 µg/mL,10 µg/mL,< 0.3 µg/mL,0.17,,,,,,,,,,,
CC(C)(C)c1ccc(C(=O)OC(Cn2ccnc2)c2ccc(Cl)cc2Cl)cc1.O=C(O)C(=O)O (stereo unspecified),10 µg/mL,1 µg/mL,10 µg/mL,10 µg/mL,10 µg/mL,3 µg/mL,0.16,,,,,,,,,,,
CCCCCCC(=O)OC(Cn1ccnc1)c1ccc(Cl)cc1Cl.O=[N+]([O-])O (stereo unspecified),30 µg/mL,< 0.1 µg/mL,30 µg/mL,100 µg/mL,100 µg/mL,3 µg/mL,-0.16,,,,,,,,,,,
